From ChEMBL document CHEMBL2062460, “Disubstituted thiourea derivatives and their activity on CNS: synthesis and biological evaluation” (Eur J Med Chem, 2012)
≈ marks a conversion by molar mass, not a printed value. Calls of active or inactive are those of the source. The calls are words filed in the database; no cut-off is given here.

Tests used:
[1] = tested on: Staphylococcus epidermidis; test: Antibacterial activity against methicillin-resistant Staphylococcus epidermidis clinical isolate 311/08 after 18 hrs by twofold serial agar dilution technique; assay type: functional; conditions: clinical isolate 311/08, 18 h
In short: (§1)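 Clinical isolates came from patients in Warsaw Medical University Hospitals and were classed as methicillin-susceptible or -resistant. MIC was determined by twofold serial agar dilution on Mueller–Hinton II agar (CLSI), 3.125–400 µg/mL in agar, with compounds in methanol or DMSO. Inoculum was 10^4 CFU/mL and plates were read after 18 h at 35 °C.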

[2] = tested on: Staphylococcus epidermidis; test: Antibacterial activity against methicillin-resistant Staphylococcus epidermidis clinical isolate 315/08 after 18 hrs by twofold serial agar dilution technique; assay type: functional; conditions: clinical isolate 315/08, 18 h; in short: as §1
[3] = tested on: Staphylococcus epidermidis; test: Antibacterial activity against methicillin-resistant Staphylococcus epidermidis clinical isolate 316/08 after 18 hrs by twofold serial agar dilution technique; assay type: functional; conditions: clinical isolate 316/08, 18 h; in short: as §1
[4] = tested on: Staphylococcus epidermidis; test: Antibacterial activity against methicillin-resistant Staphylococcus epidermidis clinical isolate 317/08 after 18 hrs by twofold serial agar dilution technique; assay type: functional; conditions: clinical isolate 317/08, 18 h; in short: as §1
[5] = tested on: Staphylococcus epidermidis; test: Antibacterial activity against methicillin-resistant Staphylococcus epidermidis clinical isolate 318/08 after 18 hrs by twofold serial agar dilution technique; assay type: functional; conditions: clinical isolate 318/08, 18 h; in short: as §1
[6] = tested on: Staphylococcus epidermidis; test: Antibacterial activity against methicillin-resistant Staphylococcus epidermidis clinical isolate 340/09 after 18 hrs by twofold serial agar dilution technique; assay type: functional; conditions: clinical isolate 340/09, 18 h; in short: as §1
[7] = tested on: Staphylococcus epidermidis; test: Antibacterial activity against methicillin-resistant Staphylococcus epidermidis clinical isolate 341/09 after 18 hrs by twofold serial agar dilution technique; assay type: functional; conditions: clinical isolate 341/09, 18 h; in short: as §1
[8] = tested on: Staphylococcus epidermidis; test: Antibacterial activity against methicillin-resistant Staphylococcus epidermidis clinical isolate 342/09 after 18 hrs by twofold serial agar dilution technique; assay type: functional; conditions: clinical isolate 342/09, 18 h; in short: as §1
[9] = tested on: Staphylococcus epidermidis; test: Antibacterial activity against methicillin-resistant Staphylococcus epidermidis clinical isolate 343/09 after 18 hrs by twofold serial agar dilution technique; assay type: functional; conditions: clinical isolate 343/09, 18 h; in short: as §1
[10] = tested on: Staphylococcus epidermidis; test: Antibacterial activity against methicillin-resistant Staphylococcus epidermidis clinical isolate 377/09 after 18 hrs by twofold serial agar dilution technique; assay type: functional; conditions: clinical isolate 377/09, 18 h; in short: as §1
[11] = Cytotoxicity against human MT4 cells after 96 hrs by MTT assay; assay type: cell-based
[12] = tested on: Human immunodeficiency virus 1; test: Antiviral activity against HIV1 infected in human MT4 cells assessed as virus-induced cytopathogenicity after 4 days by MTT assay; assay type: functional, organism-based; conditions: Human immunodeficiency virus 1, MT4, 96 h
Mus musculus [13] = test: Toxicity in Albino Swiss mouse assessed as locomotor activity administered at doses equivalent to 0.1 ED50, ip measured after 1 hr for 30 mins; assay type: organism-based; conditions: in vivo
In short: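 Spontaneous locomotor activity of single male Albino Swiss mice in photoresistor actometers (two light beams), beam crossings recorded for 30 min, starting 60 min after i.p. compound in 0.5% methylcellulose.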

Mus musculus [14] = test: Toxicity in Albino Swiss mouse assessed as effect on amphetamine-induced hyperactivity administered at doses equivalent to 0.1 ED50, ip; assay type: organism-based; conditions: in vivo
In short: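 Compound i.p. in 0.5% methylcellulose 60 min before test; amphetamine 5 mg/kg s.c. 30 min before test; single mice in photoresistor actometers, light-beam crossings counted for 30 min.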

Mus musculus [15] = test: Antinociceptive activity in Albino Swiss mouse administered at doses equivalent to 0.025 to 0.1 ED50, ip; assay type: functional, organism-based
Mus musculus [16] = test: Toxicity in Albino Swiss mouse assessed as motor coordination administered at doses equivalent to 0.1 ED50, ip by chimney test; assay type: organism-based; conditions: in vivo
Mus musculus [17] = test: Toxicity in Albino Swiss mouse assessed as motor coordination administered at doses equivalent to 0.1 ED50, ip by rota rod test; assay type: organism-based; conditions: in vivo
Mus musculus [18] = test: Anticonvulsant activity in Albino Swiss mouse assessed as protection against pentylenetetrazole-induced severity of clonic or tonic seizures administered at doses equivalent to 0.1 ED50, ip; assay type: functional, organism-based
Mus musculus [19] = test: Anticonvulsant activity in Albino Swiss mouse assessed as protection against pentylenetetrazole-induced mortality administered at doses equivalent to 0.1 ED50, ip; assay type: functional, organism-based
Bacillus subtilis = test: Antibacterial activity against Bacillus subtilis ATCC 6633 at 400 ug/disc after 18 hrs by disc diffusion method; assay type: functional; conditions: ATCC 6633, 18 h, read-out: DIZ
In short: (§2)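 Disc diffusion per CLSI on Mueller–Hinton II agar; 9 mm paper discs loaded from methanol or DMSO solutions to 400 µg per disc, dried; growth inhibition zone diameter read after 18 h at 35 °C.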

[20] = tested on: Staphylococcus epidermidis; test: Antibacterial activity against Staphylococcus epidermidis ATCC 12228 at 400 ug/disc after 18 hrs by disc diffusion method; assay type: functional; in short: as §2
Mus musculus [21] = test: Reduction of 5-hydroxytryptophan-induced head twitch in Albino Swiss mouse administered at doses equivalent to 0.1 ED50, ip; assay type: functional, organism-based
Enterococcus hirae = test: Antibacterial activity against Enterococcus hirae ATCC 10541 at 400 ug/disc after 18 hrs by disc diffusion method; assay type: functional; in short: as §2
Mus musculus [22] = test: Reduction of body temperature in normothermic Albino Swiss mouse administered at doses equivalent to 0.1 ED50, ip measured in rectum by thermistor thermometer analysis; assay type: ADME, organism-based; conditions: in vivo
Staphylococcus aureus [23] = test: Antibacterial activity against Staphylococcus aureus NCTC 4163 at 400 ug/disc after 18 hrs by disc diffusion method; assay type: functional; in short: as §2
Staphylococcus aureus [24] = test: Antibacterial activity against Staphylococcus aureus ATCC 25923 at 400 ug/disc after 18 hrs by disc diffusion method; assay type: functional; in short: as §2
Staphylococcus aureus [25] = test: Antibacterial activity against Staphylococcus aureus ATCC 6538 at 400 ug/disc after 18 hrs by disc diffusion method; assay type: functional; in short: as §2
Staphylococcus aureus [26] = test: Antibacterial activity against Staphylococcus aureus ATCC 29213 at 400 ug/disc after 18 hrs by disc diffusion method; assay type: functional; in short: as §2
Bacillus cereus = test: Antibacterial activity against Bacillus cereus ATCC 11778 at 400 ug/disc after 18 hrs by disc diffusion method; assay type: functional; in short: as §2
Micrococcus luteus [27] = test: Antibacterial activity against Micrococcus luteus ATCC 9341 at 400 ug/disc after 18 hrs by disc diffusion method; assay type: functional; in short: as §2
Micrococcus luteus [28] = test: Antibacterial activity against Micrococcus luteus ATCC 10240 at 400 ug/disc after 18 hrs by disc diffusion method; assay type: functional; conditions: ATCC 10240, 18 h, read-out: DIZ; in short: as §2
Escherichia coli [29] = test: Antibacterial activity against Escherichia coli ATCC 10538 at 400 ug/disc after 18 hrs by disc diffusion method; assay type: functional, organism-based; in short: as §2
Escherichia coli [30] = test: Antibacterial activity against Escherichia coli ATCC 25922 at 400 ug/disc after 18 hrs by disc diffusion method; assay type: functional, organism-based; in short: as §2
Escherichia coli [31] = test: Antibacterial activity against Escherichia coli NCTC 8196 at 400 ug/disc after 18 hrs by disc diffusion method; assay type: functional, organism-based; in short: as §2
Proteus vulgaris = test: Antibacterial activity against Proteus vulgaris NCTC 4635 at 400 ug/disc after 18 hrs by disc diffusion method; assay type: functional, organism-based; in short: as §2
Pseudomonas aeruginosa [32] = test: Antibacterial activity against Pseudomonas aeruginosa ATCC 15442 at 400 ug/disc after 18 hrs by disc diffusion method; assay type: functional, organism-based; in short: as §2
Pseudomonas aeruginosa [33] = test: Antibacterial activity against Pseudomonas aeruginosa NCTC 6749 at 400 ug/disc after 18 hrs by disc diffusion method; assay type: functional, organism-based; in short: as §2
Pseudomonas aeruginosa [34] = test: Antibacterial activity against Pseudomonas aeruginosa ATCC 27853 at 400 ug/disc after 18 hrs by disc diffusion method; assay type: functional, organism-based; in short: as §2
[35] = tested on: Bordetella bronchiseptica; test: Antibacterial activity against Bordetella bronchiseptica ATCC 4617 at 400 ug/disc after 18 hrs by disc diffusion method; assay type: functional, organism-based; in short: as §2
Candida albicans [36] = test: Antifungal activity against Candida albicans ATCC 10231 at 400 ug/disc after 18 hrs by disc diffusion method; assay type: functional, organism-based
In short: (§3)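 Yeasts tested by disc diffusion (CLSI) on RPMI agar with 2% glucose; 9 mm paper discs bearing 400 µg compound from methanol or DMSO solution; inhibition zone diameter read after 18 h at 35 °C.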

Candida albicans [37] = test: Antifungal activity against Candida albicans ATCC 90028 at 400 ug/disc after 18 hrs by disc diffusion method; assay type: functional, organism-based; in short: as §3
Candida parapsilosis = test: Antifungal activity against Candida parapsilosis ATCC 22019 at 400 ug/disc after 18 hrs by disc diffusion method; assay type: functional, organism-based; in short: as §3

| SMILES | CC50 at 96 h [11] [µM] | EC50 [12] [µM] | zone of inhibition at 400 µg/disc (Bacillus subtilis) [mm] | diameter of the inhibition zone (DIZ) [20] | diameter of the inhibition zone (DIZ) (Enterococcus hirae) | diameter of the inhibition zone (DIZ) (Staphylococcus aureus [23]) | diameter of the inhibition zone (DIZ) (Staphylococcus aureus [24]) | diameter of the inhibition zone (DIZ) (Staphylococcus aureus [25]) | diameter of the inhibition zone (DIZ) (Staphylococcus aureus [26]) | diameter of the inhibition zone (DIZ) (Bacillus cereus) | zone of inhibition at 400 µg/disc (Micrococcus luteus [28]) [mm] | diameter of the inhibition zone (DIZ) (Escherichia coli [29]) | diameter of the inhibition zone (DIZ) (Escherichia coli [30]) | diameter of the inhibition zone (DIZ) (Escherichia coli [31]) | diameter of the inhibition zone (DIZ) (Proteus vulgaris) | diameter of the inhibition zone (DIZ) (Pseudomonas aeruginosa [32]) | diameter of the inhibition zone (DIZ) (Pseudomonas aeruginosa [33]) | diameter of the inhibition zone (DIZ) (Pseudomonas aeruginosa [34]) | diameter of the inhibition zone (DIZ) [35] | diameter of the inhibition zone (DIZ) (Candida albicans [36]) | further results |
| --- | --- | --- | --- | --- | --- | --- | --- | --- | --- | --- | --- | --- | --- | --- | --- | --- | --- | --- | --- | --- | --- |
| Nc1ncnn1/C(S)=N/C1CCCCC1 | > 100 | > 100 | – | – | – | – | – | – | – | – | – | – | – | – | – | – | – | – | – | – | MIC [1]: 25 µg/mL (≈ 111 µM); MIC [2]: 12.5 µg/mL (≈ 55.5 µM); MIC [3]: 25 µg/mL (≈ 111 µM); MIC [4]: 25 µg/mL (≈ 111 µM); MIC [5]: 12.5 µg/mL (≈ 55.5 µM); MIC [6]: 12.5 µg/mL (≈ 55.5 µM); MIC [7]: 25 µg/mL (≈ 111 µM); MIC [8]: 25 µg/mL (≈ 111 µM); MIC [9]: 12.5 µg/mL (≈ 55.5 µM); MIC [10]: 25 µg/mL (≈ 111 µM) |
| O=C1Nc2ccc(Cl)cc2[C@@](C#CC2CC2)(C(F)(F)F)O1 [EFAVIRENZ] | 37 | – | – | – | – | – | – | – | – | – | – | – | – | – | – | – | – | – | – | – | – |
| S=C(Nc1cccc(Br)c1)Nc1nc[nH]n1 | 50 | > 50 | 16 | inactive | inactive | inactive | inactive | inactive | inactive | inactive | 14 | inactive | inactive | inactive | inactive | inactive | inactive | inactive | inactive | inactive | Activity (Mus musculus [13]): Non-toxic; Activity (Mus musculus [14]): Non-toxic; Activity (Mus musculus [15]): Active; Activity (Mus musculus [16]): Non-toxic; Activity (Mus musculus [17]): Non-toxic; Activity (Mus musculus [18]): inactive; Activity (Mus musculus [19]): inactive; Activity (Mus musculus [21]): Active; Activity (Mus musculus [22]): Toxic; zone of inhibition at 400 µg/disc (Micrococcus luteus [27]; ATCC 9341, 18 h, read-out: DIZ): 15 mm; diameter of the inhibition zone (DIZ) (Candida albicans [37]): inactive; diameter of the inhibition zone (DIZ) (Candida parapsilosis): inactive |
| Cc1ccc(NC(=S)Nc2nc[nH]n2)cc1 | 59 | > 50 | 13 | inactive | inactive | inactive | inactive | inactive | inactive | inactive | 12 | inactive | inactive | inactive | inactive | inactive | inactive | inactive | inactive | inactive | diameter of the inhibition zone (DIZ) (Micrococcus luteus [27]): inactive; diameter of the inhibition zone (DIZ) (Candida albicans [37]): inactive; diameter of the inhibition zone (DIZ) (Candida parapsilosis): inactive |
